Here are results for four molecules from ChEMBL document CHEMBL4354819, “Discovery of Novel Small Molecule Dual Inhibitors Targeting Toll-Like Receptors 7 and 8” (J Med Chem, 2019).

The target of one data set is T1, Toll-like receptor 7 (Homo sapiens, UniProt Q9NYK1).
T1 sequence (Q9NYK1 whole entry): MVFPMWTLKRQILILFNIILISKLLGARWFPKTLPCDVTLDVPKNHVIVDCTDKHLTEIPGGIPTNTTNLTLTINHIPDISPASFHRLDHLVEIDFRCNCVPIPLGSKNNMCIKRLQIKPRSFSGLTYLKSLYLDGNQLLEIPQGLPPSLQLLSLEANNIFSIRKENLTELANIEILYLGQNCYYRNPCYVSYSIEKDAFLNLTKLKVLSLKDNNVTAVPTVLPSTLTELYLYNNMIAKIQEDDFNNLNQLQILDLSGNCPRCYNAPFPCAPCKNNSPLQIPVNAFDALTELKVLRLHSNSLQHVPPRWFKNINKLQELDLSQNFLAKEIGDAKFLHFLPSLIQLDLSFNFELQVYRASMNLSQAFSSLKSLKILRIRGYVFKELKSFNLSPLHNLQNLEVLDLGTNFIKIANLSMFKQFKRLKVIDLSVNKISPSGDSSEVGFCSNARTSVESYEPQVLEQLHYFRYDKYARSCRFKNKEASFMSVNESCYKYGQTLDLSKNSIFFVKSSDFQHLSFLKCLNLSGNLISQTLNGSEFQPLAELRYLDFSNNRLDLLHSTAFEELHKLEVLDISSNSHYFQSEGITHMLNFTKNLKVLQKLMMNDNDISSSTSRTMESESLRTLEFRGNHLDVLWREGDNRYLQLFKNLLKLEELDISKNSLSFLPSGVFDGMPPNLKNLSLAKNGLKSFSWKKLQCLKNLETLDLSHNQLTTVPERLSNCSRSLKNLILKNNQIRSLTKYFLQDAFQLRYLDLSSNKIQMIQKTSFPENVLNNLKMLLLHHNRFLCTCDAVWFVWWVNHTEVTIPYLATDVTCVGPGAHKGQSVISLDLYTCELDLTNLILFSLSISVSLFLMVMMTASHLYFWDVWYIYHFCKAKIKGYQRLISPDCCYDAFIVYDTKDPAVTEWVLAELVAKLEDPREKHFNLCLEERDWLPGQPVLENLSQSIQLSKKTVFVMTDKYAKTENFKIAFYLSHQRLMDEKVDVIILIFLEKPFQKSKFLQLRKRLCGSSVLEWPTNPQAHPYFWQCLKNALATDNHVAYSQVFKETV
The data set can be described thus: Inhibition of human TLR7 expressed in HEK293 cells assessed as reduction in R848-induced NFkappaB production incubated for 16 hrs by quanti-blue SEAP assay. Format: cell-based. The method, boiled down: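 HEK 293-Blue cells stably expressing hTLR7 or hTLR8 with an inducible SEAP reporter were incubated 16 h with compound under 1 µg/mL R848 stimulation. SEAP was read at 620 nm. Data were normalized to the R848 control, and IC50 was taken from concentration-response curves. […] Mean ± s.d., n = 3 independent experiments.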

For data set [1], the target named is T2, Toll-like receptor 8 (Homo sapiens) (UniProt Q9NR97).
T2 sequence (whole entry): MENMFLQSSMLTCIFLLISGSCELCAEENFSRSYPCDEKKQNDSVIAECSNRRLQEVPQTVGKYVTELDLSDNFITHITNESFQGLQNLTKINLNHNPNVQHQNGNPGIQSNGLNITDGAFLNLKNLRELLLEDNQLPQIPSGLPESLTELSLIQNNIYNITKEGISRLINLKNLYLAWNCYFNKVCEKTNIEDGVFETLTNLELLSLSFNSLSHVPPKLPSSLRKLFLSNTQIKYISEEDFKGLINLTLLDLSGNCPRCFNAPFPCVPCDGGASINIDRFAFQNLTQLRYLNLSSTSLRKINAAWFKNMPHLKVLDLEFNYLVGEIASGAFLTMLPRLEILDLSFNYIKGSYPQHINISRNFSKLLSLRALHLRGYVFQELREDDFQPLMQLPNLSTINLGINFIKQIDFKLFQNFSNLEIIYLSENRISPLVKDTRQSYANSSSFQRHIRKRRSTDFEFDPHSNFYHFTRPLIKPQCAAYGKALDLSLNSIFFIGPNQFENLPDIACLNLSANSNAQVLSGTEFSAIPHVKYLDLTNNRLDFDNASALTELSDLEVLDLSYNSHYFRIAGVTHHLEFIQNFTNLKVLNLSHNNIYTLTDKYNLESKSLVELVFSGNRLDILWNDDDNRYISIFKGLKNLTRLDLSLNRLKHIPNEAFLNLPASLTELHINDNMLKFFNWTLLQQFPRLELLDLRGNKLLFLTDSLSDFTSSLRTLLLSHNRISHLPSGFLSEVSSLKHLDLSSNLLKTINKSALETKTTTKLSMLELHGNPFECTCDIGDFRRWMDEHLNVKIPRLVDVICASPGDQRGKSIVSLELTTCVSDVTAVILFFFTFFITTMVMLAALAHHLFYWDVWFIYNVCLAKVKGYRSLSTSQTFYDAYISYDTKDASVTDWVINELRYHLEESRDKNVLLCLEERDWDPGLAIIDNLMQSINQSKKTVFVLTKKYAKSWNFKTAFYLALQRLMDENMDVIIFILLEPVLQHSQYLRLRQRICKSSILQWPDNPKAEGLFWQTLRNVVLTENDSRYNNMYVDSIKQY
The data set can be described thus: Inhibition of human TLR8 expressed in HEK293 cells assessed as reduction in R848-induced NFkappaB production at 0.5 uM incubated for 16 hrs by quanti-blue SEAP assay. The format is cell-based.

The target of data set [2] is T3, Toll-like receptor 7 (Homo sapiens) (UniProt Q9NYK1).
T3 sequence (whole entry): T1 sequence (Q9NYK1 whole entry)
The data set is described as follows: Inhibition of human TLR7 expressed in HEK293 cells assessed as reduction in resiquimod-induced NFkappaB production at 0.5 uM incubated for 16 hrs by quanti-blue SEAP assay. Format: cell-based. The method, boiled down:
(§1)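 Selectivity panel in stably transfected HEK 293-Blue cells, each overexpressing one human TLR with an inducible SEAP reporter. Agonists: Pam3CSK4 (TLR1/2), Pam2CSK4 (TLR2/6), poly(I:C) (TLR3), LPS (TLR4), R848 (TLR7/8), ODN 2006 (TLR9). Cells were exposed to compound for 16 h. Activity = (raw − untreated)/(ligand + solvent − untreated), with ligand + solvent set as 100%.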

Data set [3] concerns the target T2, Toll-like receptor 8 (Homo sapiens). The data set can be described thus: Inhibition of human TLR8 expressed in HEK293 cells assessed as reduction in R848-induced NFkappaB production at 5 to 20 uM incubated for 16 hrs by quanti-blue SEAP assay. Format: cell-based. A digest of the protocol: as §1
Another data set deals with THP-1. The data set can be described thus: Cytotoxicity against human THP1 cells transfected with human TLR7/8 assessed as reduction in cell viability at 0.5 to 20 uM incubated for 16 hrs by WST-1 assay. The format is cell-based. Particulars: thp-1, 16 h. In general terms: Formazan colour is commonly taken as a measure of viable cells.
For another data set, the system named is RAW264.7. The data set can be described thus: Cytotoxicity against mouse RAW264.7 cells transfected with human TLR7/8 assessed as reduction in cell viability at 0.5 to 20 uM incubated for 16 hrs by WST-1 assay. The format is cell-based. The note with it: raw264.7, 16 h.
The target of data set [4] is Toll-like receptor 7 (Mus musculus) (UniProt P58681). The data set can be described thus: Inhibition of endogenous mouse TLR7 in mouse RAW264.7 cells assessed as resiquimod-induced NO production at > 5 uM incubated for 18 to 24 hrs.
Toll-like receptor 7 (Mus musculus), sequence (P58681 whole entry, looked up): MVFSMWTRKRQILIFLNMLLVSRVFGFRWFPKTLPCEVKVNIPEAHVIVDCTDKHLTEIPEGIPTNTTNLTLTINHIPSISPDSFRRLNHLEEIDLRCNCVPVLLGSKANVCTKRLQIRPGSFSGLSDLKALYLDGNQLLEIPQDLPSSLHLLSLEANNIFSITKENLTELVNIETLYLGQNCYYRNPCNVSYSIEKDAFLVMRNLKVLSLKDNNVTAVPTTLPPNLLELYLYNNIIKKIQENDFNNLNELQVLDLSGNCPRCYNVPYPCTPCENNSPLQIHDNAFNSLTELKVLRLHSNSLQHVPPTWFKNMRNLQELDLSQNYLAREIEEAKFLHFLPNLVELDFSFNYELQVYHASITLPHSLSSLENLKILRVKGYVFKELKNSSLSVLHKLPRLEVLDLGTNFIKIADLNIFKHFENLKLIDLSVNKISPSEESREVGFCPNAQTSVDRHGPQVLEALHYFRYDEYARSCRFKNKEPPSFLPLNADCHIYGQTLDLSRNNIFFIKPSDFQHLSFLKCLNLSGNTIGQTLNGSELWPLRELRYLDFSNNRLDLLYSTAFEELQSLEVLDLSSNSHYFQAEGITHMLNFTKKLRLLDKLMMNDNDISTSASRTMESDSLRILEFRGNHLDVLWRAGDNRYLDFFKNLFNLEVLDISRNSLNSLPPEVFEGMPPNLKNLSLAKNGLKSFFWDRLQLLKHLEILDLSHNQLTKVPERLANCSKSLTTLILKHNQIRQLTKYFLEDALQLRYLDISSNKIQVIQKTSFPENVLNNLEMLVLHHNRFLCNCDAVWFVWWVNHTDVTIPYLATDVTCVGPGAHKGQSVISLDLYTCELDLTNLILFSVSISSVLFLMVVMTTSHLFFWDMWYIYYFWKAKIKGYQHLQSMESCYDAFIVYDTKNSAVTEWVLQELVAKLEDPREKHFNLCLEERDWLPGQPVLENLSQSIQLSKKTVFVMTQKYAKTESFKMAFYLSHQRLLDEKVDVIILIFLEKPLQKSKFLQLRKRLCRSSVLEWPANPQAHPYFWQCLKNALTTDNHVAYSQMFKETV

The source made the active and inactive calls. No cut-off for these calls is given here.

For orientation: IC50 means the concentration that inhibits the measured activity by half. Turning to `O=C(Nc1ccc(Oc2cc(C(F)(F)F)cc(C(F)(F)F)c2)cc1)c1c(F)cccc1Cl`, at Toll-like receptor 7, the IC50 is 2.88 µM.
As for `O=C(Nc1ccc(Oc2cc(C(F)(F)F)cc(C(F)(F)F)c2)cc1)c1c(F)cccc1I`, the IC50 at Toll-like receptor 7 was more than 50 µM. For the same molecule, the inhibition result in data set [1] and in data set [2] was “inactive” in each case. The inhibition entry in data set [3] and in data set [4] was “Active” in each case. Also, the Activity entry in the data set on THP-1 and in the data set on RAW264.7 was “Non-Toxic” throughout.
For `O=[N+]([O-])c1c(I)cccc1Oc1ccc(-c2nnco2)cc1`, the IC50 at Toll-like receptor 7 is more than 20 µM. Besides, the Activity result in the data set on THP-1 and in the data set with RAW264.7 was “Non-Toxic” throughout. In addition, in data set [4], the inhibition result was “Active”.
For the molecule `O=C(Nc1ccc(Oc2cncc(C(F)(F)F)c2)cc1)c1c(F)cccc1Cl`, the inhibition entry in data set [1] and in data set [2] was “inactive” each time. The inhibition result in data set [3] is “Active”. Moreover, the Activity result in the data set with THP-1 and in the data set with RAW264.7 was “Non-Toxic” in each case.
